A selection: hits, their analogues and other compounds. The true share with any hit is near 2.1%.
Ins promoter up: insulin promoter activators in MIN6 cells, imaging, high-content screening, mouse beta cells. MIN6 insulin promoter-GFP reporter; active compounds read high. z-score at 5 µM. hit rate 0.3% among 190,000;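 active = z-score above 3 at 5 µM with at least 500 cells counted in the well; inconclusive = wells under 500 cells, flagged as cytotoxic or low count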
INS promoter inh: inhibitors of insulin promoter-driven GFP, primary screen, imaging, TRM-6 cells (human fetal islet line), eGFP reporter, cell count | hit rate 0.9% among 130,000 | reporter expression induced with tamoxifen | inhibition, % at 2 µM;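 active = inhibition above the mean plus 3 SD, with well images judged a real hit on visual review, cut at about 60% in these data, passing the limit was not always enough; inconclusive = inhibition over the cutoff but images rejected on review; inactive = inhibition not above the cutoff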
Autophagy HCS: autophagy modulators in MEF cells, primary screen, imaging, high-content, MEF GFP-LC3. hit rate 0.98% among 190,000. MEF GFP-LC3 puncta imaging; test concentration mostly 10 µM. calls only at 10 µM (by protocol);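 active = percentage of spot-positive cells more than 3 SD above its plate mean, without a fluorescence outlier flag or 80% toxicity; inconclusive = no clear call, values can overlap the other calls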
Dynein cargo inh: inhibitors of GR-EGFP nuclear translocation, primary screen, dynein cargo transport inhibitor project, imaging, high-content, 3617.4 mouse cells; test concentration mostly 20 µM; stimulated with dexamethasone, 1 µM; active compounds read low; z-score, hits read low; AID 1381, 2008; hit rate 0.47% among 220,000;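 active = plate z-score of nuclear minus cytoplasmic receptor signal below a set negative limit, without overly bright fluorescence or cell loss, cut at about -3.5 in these data, passing the limit was not always enough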;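 note: z-score of nuclear minus cytoplasmic ring GR-EGFP intensity difference per well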
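Buffer or medium: Induction medium lacking tetracycline, stripped serum | Also added: Dexamethasone agonist, 1.0 µM final, for 30 min | Timing: 48 h induction, 1 h compound, 30 min dex at 37 °C | Detection: Formaldehyde fixation, Hoechst nuclear stain, 10x automated fluorescence imaging | Measure: Nuclear versus cytoplasmic GR-EGFP signal, averaged per well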
PERK inh: block of dimerizer-induced PERK translation repression, primary screen, PERK inhibitor project, CHO PERK-DD cells, SEAP luminescence, HTS; inhibition, % at 5.6 µM; CHO PERK-DD fusion, SEAP luminescence translation reporter; hit rate 0.17% among 220,000; Eukaryotic translation initiation factor 2-alpha kinase 3 (Homo sapiens), Q9NZJ5; AID 1416, 2008;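 active = inhibition above the mean inhibition of all tested compounds plus 3 SD, set separately per screening campaign, cut at about 2.9% in these data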;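 note: PERK kinase domain activated by AP20187 dimerizer at 100 nM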
Target sequence (Q9NZJ5 whole entry, looked up, the tested form may be a part): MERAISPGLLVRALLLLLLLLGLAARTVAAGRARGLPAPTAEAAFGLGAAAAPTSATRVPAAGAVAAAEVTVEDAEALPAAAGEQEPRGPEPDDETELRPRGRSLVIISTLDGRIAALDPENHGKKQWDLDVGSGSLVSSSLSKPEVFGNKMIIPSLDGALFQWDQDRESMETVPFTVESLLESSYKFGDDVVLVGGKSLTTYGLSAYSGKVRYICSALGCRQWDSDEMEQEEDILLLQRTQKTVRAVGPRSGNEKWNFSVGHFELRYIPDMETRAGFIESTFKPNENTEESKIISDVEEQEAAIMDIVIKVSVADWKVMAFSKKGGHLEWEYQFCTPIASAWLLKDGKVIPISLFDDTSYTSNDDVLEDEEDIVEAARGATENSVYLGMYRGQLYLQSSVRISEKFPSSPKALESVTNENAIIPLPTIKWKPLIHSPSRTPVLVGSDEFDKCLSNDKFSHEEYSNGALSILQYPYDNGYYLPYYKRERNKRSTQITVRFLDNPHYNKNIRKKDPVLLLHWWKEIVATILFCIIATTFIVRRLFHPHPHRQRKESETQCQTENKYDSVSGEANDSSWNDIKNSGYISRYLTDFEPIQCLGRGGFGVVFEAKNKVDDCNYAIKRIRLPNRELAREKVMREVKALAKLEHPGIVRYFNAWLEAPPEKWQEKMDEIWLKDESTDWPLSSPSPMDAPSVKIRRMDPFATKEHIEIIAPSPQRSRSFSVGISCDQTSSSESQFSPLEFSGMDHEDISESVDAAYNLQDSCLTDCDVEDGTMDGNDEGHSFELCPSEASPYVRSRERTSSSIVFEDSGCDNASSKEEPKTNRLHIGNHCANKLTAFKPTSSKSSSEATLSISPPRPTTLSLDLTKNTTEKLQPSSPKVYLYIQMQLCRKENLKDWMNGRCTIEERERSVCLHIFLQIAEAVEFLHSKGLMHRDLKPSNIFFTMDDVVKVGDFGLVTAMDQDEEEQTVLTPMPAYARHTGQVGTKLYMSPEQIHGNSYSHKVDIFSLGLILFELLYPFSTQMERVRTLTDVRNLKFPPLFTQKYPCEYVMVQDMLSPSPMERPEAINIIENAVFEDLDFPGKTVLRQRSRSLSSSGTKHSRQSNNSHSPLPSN
Dynein confirm: dynein cargo transport inhibitors, GR-EGFP translocation, confirmation, imaging, high-content imaging, GR-EGFP cells; shares compounds with Dynein cargo inh; AID 463116, 2010; calls only at 20 µM; hit rate 69% among 1,000; 3617.4 GR-EGFP nuclear translocation imaging, dexamethasone-induced;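 active = inhibition of receptor movement into the nucleus at or above a set limit in both runs, with normal cell brightness and cell count; inconclusive = limit reached in only one run, brightness and count normal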;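 note: dexamethasone at 1 µM final in well for 30 min; nuclear minus cytoplasmic GR-EGFP mean intensity difference in channel 2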
Large screens that a line does not name were inactive (follow-up assays come after a bar, where shown).

O=C(CCn1c(=O)oc2ccccc21)N1CCCCCC1	none
CC1CC(C)CN(CCOc2ccc(Br)cc2)C1 (stereo not given)	none
CN(C)CCCN(C(=O)CCOc1ccccc1)c1nc2ccc(F)cc2s1	Dynein cargo inh -3.5 | Dynein confirm inactive
CCn1nc(C)cc1C(=O)Sc1cccc(Br)c1	Dynein cargo inh -4 (no result: INS promoter inh, Autophagy HCS) | Dynein confirm active
COC(=O)c1ccc(COC(=O)CCS(=O)(=O)c2ccc(C)cc2)cc1	none (no result: INS promoter inh)
CN(C)C=Nc1nonc1-c1ncn[nH]1	Autophagy HCS active
O=C(CSc1nc2cc(Cl)ccc2s1)Nc1cccc(S(=O)(=O)N2CCOCC2)c1	none
CC(C)CCC(C(=O)O)C(C)CC(=O)Nc1ccn(-c2ccccc2)n1 (stereo not given)	none (no result: Ins promoter up, INS promoter inh, Autophagy HCS)
Cc1ccc(C2c3c(C)nn(-c4ccc([N+](=O)[O-])cc4)c3N=C3C(=O)Nc4ccccc4N32)cc1 (stereo not given)	none (no result: INS promoter inh)
CCOc1ccc(CN(C)C(=O)CCl)cc1	Dynein cargo inh -5.6 (no result: INS promoter inh) | Dynein confirm active
Cc1c(C(=O)NN2CCCCC2)nn(-c2ccc(Cl)cc2Cl)c1-c1ccc(I)cc1	none (no result: INS promoter inh, Autophagy HCS, Dynein cargo inh)
Oc1c(/C=C/C=C/C=Nc2ccccc2)sc(=S)n1Cc1ccccc1	Ins promoter up 3.27 (no result: INS promoter inh, Autophagy HCS)
Cc1nn(C(=O)c2ccco2)c(C)c1Sc1ccc(Cl)cc1	none (no result: INS promoter inh)
CC1(C)CC(=O)C=C(NCCO)C1	PERK inh 3.1
COc1ccc(-c2nc3ncccn3c2Nc2ccc3c(c2)OCCO3)cc1	INS promoter inh 69
COCCNC(=O)CSCc1cc(C)cc(C)c1	none (no result: INS promoter inh)
COc1ccc(OC)c(S(=O)(=O)N2CCN(c3ccccn3)CC2)c1	INS promoter inh 74
CCCCn1c(N(CCOC(C)=O)C(C)=O)nc2ccccc21	INS promoter inh 89 (no result: Ins promoter up)
CC1(C)CC(N=c2cc(-c3ccccc3)oc3ccc(Cl)cc23)CC(C)(C)N1	Ins promoter up inconclusive, Autophagy HCS active, Dynein cargo inh -3.5 | Dynein confirm inactive
Cn1c(SCC(=O)c2ccccc2)nnc1C1CC1	none (no result: INS promoter inh)
O=[N+]([O-])c1ccc(C=Nc2ccc(Cl)c([N+](=O)[O-])c2)s1	Dynein cargo inh -5.6 (no result: INS promoter inh) | Dynein confirm active
Cn1nnnc1SCC(=O)Nc1ccccc1C(=O)NCc1ccccc1	none
CC1CCN(C(=O)c2ccc3c(Cl)c4c(nc3c2)CCCC4)CC1	Dynein cargo inh -6 (no result: INS promoter inh) | Dynein confirm active
O=C(NC1CCCCC1)C(c1cccnc1)N(C(=O)CCl)c1cccc(Cl)c1 (stereo not given)	Dynein cargo inh -4.3 | Dynein confirm active
Cc1c(N=Cc2ccc(Br)s2)cccc1[N+](=O)[O-]	none (no result: INS promoter inh)
O=C(Nc1ccccc1O)c1nc(Cl)ccc1Cl	none
O=C(/C=C/c1ccccn1)c1ccc(Br)cc1O	Dynein cargo inh -3.7 | Dynein confirm inconclusive
CCOC(=O)c1cnc(-c2ccccc2)nc1N	INS promoter inh 95
C=CCOc1ccc(C2N3CC4(CC)CN2CC(CC)(C3)C4=O)cc1 (stereo not given)	none (no result: INS promoter inh)
Cc1ccc(-n2c(=O)c3c4c(sc3n3c(=S)[nH]nc23)CCC4)cc1	none (no result: INS promoter inh, Autophagy HCS)
O=C(Nc1ccc(C(=O)NC2CCCCC2)cc1)c1cccnc1	none (no result: INS promoter inh)
O=C(CCN1C(=O)C2C3C=CC(C3)C2C1=O)NCCc1ccccc1 (stereo not given)	none
Cc1ccc(-c2nnc(Sc3nc4ccccc4o3)c3ccccc23)cc1	Dynein cargo inh -4.1 (no result: Ins promoter up, INS promoter inh) | Dynein confirm active
COc1ccc(/C=C2\CCC/C(=C\C=N\N(C)C)C2=O)cc1	none
CCCCc1c(C)c(C#N)c2nc3ccccc3n2c1Cl	Dynein cargo inh -5.2 | Dynein confirm active
C/C(=N/NC(=O)c1cc(-c2ccc(Br)s2)[nH]n1)c1ccco1	none (no result: INS promoter inh)
C=CCOC(=O)/C(=C/c1cccnc1)NC(=O)c1ccccc1	none (no result: INS promoter inh, Autophagy HCS)
COc1ccc(OC)c(Nc2nc3nonc3nc2N2CCCCC2)c1	Autophagy HCS active (no result: INS promoter inh)
C/C(N)=C(/C#N)C(=O)COC(=O)c1ccc(NC(N)=O)cc1	none (no result: INS promoter inh, Autophagy HCS)
Cc1ccc(C(=O)Nc2ccnc(-c3ccncc3)n2)cc1	none (no result: INS promoter inh)
COc1ccc2c(c1)-c1nc(/N=C/c3c(O)ccc4ccccc34)sc1CC2	none (no result: Ins promoter up)
CCN(CC)CCCNC(=O)c1ccc2c(Cl)c3c(nc2c1)CCCC3	Dynein cargo inh -3.9 | Dynein confirm active
CC(C)(C)C(=O)/C(=C\c1ccc([N+](=O)[O-])cc1)n1cncn1	Autophagy HCS active, Dynein cargo inh -5.1 (no result: Ins promoter up)
COc1ccccc1OCCN1CSC(=S)N(C)C1	none
COc1ccc(C(c2c(C)[nH]n(C(N)=S)c2=O)C(C#N)C#N)cc1 (stereo not given)	Dynein cargo inh -4.1 (no result: Ins promoter up) | Dynein confirm active
O=C(NC1CCCC1)C(c1cccs1)N(CC1CCCO1)C(=O)Cc1cccs1 (stereo not given)	none
CCCCS(=O)(=O)/C=C\C=C/S(=O)(=O)CCCC	none (no result: INS promoter inh) | Dynein confirm active
CCc1nc2ccccc2n1CC(O)COCC1CC=CCC1 (stereo not given)	none (no result: INS promoter inh)
O=C(CCN1C(=O)/C(=C/C=C/c2ccccc2)SC1=S)Nc1ccccn1	none
COc1ccc(CC(=O)NCCC(C)C)cc1S(=O)(=O)N1CCOCC1	none
CC1(C)Cc2c(sc3c4nnnn4c4nnnn4c23)CO1	Dynein cargo inh -4.7 | Dynein confirm inactive
O=C(c1cccs1)c1no[n+]([O-])c1C(=O)c1cccs1	Ins promoter up 3.8
CCN(CC)CC#CCC(C)(c1ccccc1)c1ccccc1	none
c1ccc(-c2ccc(-c3nccc4ccccc34)[nH]2)cc1	Ins promoter up 4.4 (no result: INS promoter inh, Autophagy HCS) | Dynein confirm inactive
CCn1c(C)nc2cc(C(=O)NNC(=S)Nc3ccc(OC)cc3)ccc21	none
COc1cc2c(cc1OC)C(C)N(C(C)=O)CC2 (stereo not given)	INS promoter inh 81 (no result: Ins promoter up)

High-throughput results deposited in PubChem BioAssay by several laboratories.
